# According to PubChem BioAssay AID588627 (Johns Hopkins Ion Channel Center, 2011):
# Hit rate of the full screen: of about 310,000 compounds, about 1,400 (0.45%) were called active.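 Rule for the calls: active = calcium response B-score plate-corrected fluorescence ratio at least 3 library SD, with starting fluorescence B-score inside 5 SD; inactive = the rest.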 What follows is part of a selection rich in actives, with near analogues and random picks from the rest.
# Target: Mas-related G-protein coupled receptor member X1 (Homo sapiens) (UniProt Q96LB2)
# Sequence (Q96LB2 whole entry, looked up): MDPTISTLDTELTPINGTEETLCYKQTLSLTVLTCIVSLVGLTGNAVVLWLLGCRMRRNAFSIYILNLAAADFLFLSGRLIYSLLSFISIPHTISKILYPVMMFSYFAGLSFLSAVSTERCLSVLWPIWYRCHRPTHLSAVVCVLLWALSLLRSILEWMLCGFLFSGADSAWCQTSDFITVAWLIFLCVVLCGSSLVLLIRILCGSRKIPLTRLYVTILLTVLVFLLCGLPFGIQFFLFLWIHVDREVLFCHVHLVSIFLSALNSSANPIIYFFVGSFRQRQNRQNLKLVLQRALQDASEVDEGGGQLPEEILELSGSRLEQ
# Test: MrgX1 activation via calcium signaling – HEK293 cells, Fluo-4 calcium flux, primary screen (AID 588627);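 for B-score: B-score of the peak-minus-trough calcium fluorescence change over baseline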
# Conditions: Fluo-4 calcium fluorescence, agonist mode, at 10 µM; active compounds read high
# How it was run: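 Material: MrgX1-expressing HEK293 cells / Dosing: compound as first of three additions / Incubation: overnight seeding, then 1 h dark dye loading / Signal: Fluo-4 NW calcium fluorescence / Evaluation: B-scored fluorescence response ratio / Benchmarks: positive and negative control wells on each plate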
row,Structure (SMILES),B-score
1,CN1CCN(C(=O)c2ccc(NS(=O)(=O)c3ccccc3)cc2)CC1,inactive
2,C=CCN1CN(S(=O)(=O)c2ccc(OC)cc2)c2nc3ccccc3nc21,inactive
3,COc1cc(NC(=O)c2ccc3c(c2)OCO3)ccc1NC(=O)c1cccs1,inactive
4,CCCCN(C(=O)CCNC(=O)NC12CC3CC(CC(C3)C1)C2)c1c(N)n(CCCC)c(=O)[nH]c1=O,inactive
5,CCOC(=O)CNC(=O)/C(=C\c1ccc(F)cc1)NC(=O)c1ccccc1,inactive
6,COc1ccc(C(C[N+](=O)[O-])n2nc(C)cc2C)cc1 (stereo unspecified),46.1 (active)
7,CCC(=O)c1cn(CCOc2ccccc2OC)c2ccccc12,inactive
8,COc1ccc(Cl)cc1C(=O)NNC(=S)NC1CCCC1,inactive
9,COC(=O)c1cc(S(=O)(=O)N2CCC(C(N)=O)CC2)oc1C,inactive
10,Cc1cc(C)cc(OCC(=O)NC(C)c2ccccc2)c1 (stereo unspecified),inactive
11,C#CCOCCOCCOCCNc1nc(N2CCN(C(=O)CCCCCCCCCCNC(=O)[C@H]([C@@H](C)CC)n3cc(CCCCN=C(N)N)nn3)CC2)nc(N2CCN(C(=O)CCCCCCCCCCNC(=O)[C@H](CO)n3cc(CCCSC)nn3)CC2)n1,inactive
12,Cc1nn(CC2CC2)c(=O)n1N(C)c1ncc(C(F)(F)F)cc1Cl,inactive
13,Cc1cccc(N(C)C(=O)CN2C(=O)COc3ccc(S(=O)(=O)N4CCCCCC4)cc32)c1,46.3 (active)
14,CCOc1ccc(S(=O)(=O)N2CCC(C(=O)OCc3ccc(OC)cc3)CC2)cc1,inactive
15,Cc1sc2ncn(CC(=O)NCCN(C)C)c(=O)c2c1S(=O)(=O)N1CCC(C)CC1,inactive
16,CC(=O)Nc1ccc(NC(=O)CN2C(=O)COc3ccc(S(=O)(=O)N4CCCCC4)cc32)cc1,inactive

row,Structure (SMILES),B-score
1,CC(=O)N/C(=C/c1ccc(Cl)cc1)C(=O)NCCc1c[nH]c2ccccc12,inactive
2,O=C(CC1SCCNC1=O)Nc1ccc(Cl)c(Cl)c1 (stereo unspecified),inactive
3,O=C(Cc1ccc(Cl)c(Cl)c1)Nc1ccc(SC(F)F)cc1,inactive
4,O=C(O)c1ccc(/C=C2\SC(=S)N(NC(=O)c3ccc(Br)cc3)C2=O)cc1,inactive
5,NC(N)=N/N=C/c1ccc(Cl)c([N+](=O)[O-])c1,28.4 (active)
6,CC(C)Oc1ccc(CCC(=O)NNC(=S)NCc2ccccc2)cc1,inactive
7,Cc1ccc(-n2[nH]c(C)c(/C=N/N3C(=O)c4cccc5cccc(c45)C3=O)c2=O)cc1,104 (active)
8,CCN(CC)S(=O)(=O)c1ccc(N2CCCC2)c(NS(=O)(=O)c2cccs2)c1,inactive
9,O=C1/C(=C\c2ccsc2)NC(=S)N1c1ccccc1,inactive
10,O=C(Nc1ccccc1N1CCOCC1)c1ccc(OCc2cscn2)cc1,inactive
11,CCOC(=O)c1nnn(CC(=O)Nc2cccc(F)c2)c1C(=O)OCC,inactive
12,COC(=O)N/N=C/c1cn(CCCOc2ccc(C)cc2)c2ccccc12,inactive
13,CCN(CC)c1ccc2oc(=O)c(C)nc2c1,27 (active)
14,COc1ccc(OC)c(C(=O)c2ccc(Cl)cc2)c1,29.4 (active)
15,CCOC(=O)/C(=N\Nc1ccccc1[N+](=O)[O-])c1csc(Nc2ccccc2)n1,inactive
